Activity calls are given as the source filed them. No cut-off for these calls is given here.
Legend:
[1] = Selectivity index, ratio of IC50 for mouse L929 cells to IC50 for human HCT116 cells after 72 hrs by MTT assay; type: toxicity; conditions: L929 cells versus HCT116 cells, read-out: Ratio IC50
Outline: (§1)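 Both cell types were kept in medium with 10% FBS, 2 mM L-glutamine and penicillin/streptomycin at 37 °C, 5% CO2. Seeding was 0.7 × 10^5 cells per well for HCT-116, 0.1 × 10^6 for the other lines. Cells got compound in DMSO (0.1% final) for 72 h, then 0.5 mg/mL MTT for 3 h, with formazan read at 550 nm. IC50 came from nonlinear regression over three independent experiments in triplicate. SI is the L929 IC50 divided by the cancer-line IC50.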

[2] = Selectivity index, ratio of IC50 for mouse L929 cells to IC50 for human PC3 cells after 72 hrs by MTT assay; type: toxicity; conditions: L929 cells versus PC3 cells, read-out: Ratio IC50; outline: as §1
[3] = Cytotoxicity against human Lucena1 cells assessed as reduction in cell viability after 72 hrs by MTT assay; type: functional, cell-based; conditions: Lucena 1, 72 h
Outline: (§2)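 Cells were grown in medium with 10% FBS, 2 mM L-glutamine, penicillin and streptomycin at 37 °C, 5% CO2. Seeding per well was 0.1 × 10^6 for leukaemia, PC3, L929 and NCI-H460, and 0.7 × 10^5 for HCT-116. Compounds in DMSO (0.1% final) were applied for 72 h. MTT (0.5 mg/mL) was added for 3 h, formazan dissolved in DMSO, and absorbance read at 550 nm. IC50 by nonlinear regression; three independent experiments in triplicate.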

[4] = Selectivity index, ratio of LC50 for cytotoxicity against albino Swiss mouse peritoneal macrophages to IC50 for Antitrypanosomal activity against Trypanosoma cruzi Y strain bloodstream trypomastigotes assessed as lysis of parasite in presence of 5 % mouse blood; type: toxicity
Outline: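 Y-strain bloodstream trypomastigotes came from infected albino mice at peak parasitaemia and were purified by differential centrifugation. They were resuspended at 10^7/mL in RPMI with 10% mouse blood and mixed 1:1 with compound at twice the final concentration (DMSO ≤0.4%). Incubation was 24 h at 4 °C (5% blood per footnote).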

[5] = system: HL-60; experiment: Cytotoxicity against human HL-60 cells assessed as reduction in cell viability after 72 hrs by MTT assay; type: functional, cell-based; conditions: HL-60, 72 h
Outline: as §2, with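 “CO2.” for “CO2. Seeding per well was 0.1 × 10^6 for leukaemia, PC3, L929 and NCI-H460, and 0.7 × 10^5 for HCT-116.”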

[6] = Selectivity index, ratio of IC50 for mouse L929 cells to IC50 for human Lucena1 cells after 72 hrs by MTT assay
Outline: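 Selectivity index is the ratio of IC50 in murine L929 fibroblasts to IC50 in Lucena 1 cells, each measured by 72 h MTT assay (absorbance 550 nm). IC50 values came from nonlinear regression of three independent experiments in triplicate.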

[7] = Selectivity index, ratio of LC50 for cytotoxicity against albino Swiss mouse peritoneal macrophages to IC50 for Antitrypanosomal activity against Trypanosoma cruzi Y strain bloodstream trypomastigotes assessed as lysis of parasite in absence of mouse blood; type: toxicity
Outline: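 Y-strain bloodstream trypomastigotes came from infected albino mice at peak parasitaemia and were purified by differential centrifugation into RPMI. They were exposed 24 h at 37 °C without blood to compound (DMSO ≤0.4%).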

[8] = Selectivity index, ratio of IC50 for mouse L929 cells to IC50 for human HL-60cells after 72 hrs by MTT assay; type: toxicity; conditions: L929 cells versus HL-60 cells, read-out: Ratio IC50; outline: as §1
[9] = system: PC-3; experiment: Cytotoxicity against human PC-3 cells assessed as reduction in cell viability after 72 hrs by MTT assay; type: functional, cell-based; conditions: PC-3, 72 h; outline: as §2
[10] = Cytotoxicity against albino Swiss mouse peritoneal macrophages assessed as reduction in cell viability incubated for 24 hrs by Presto blue assay; type: tissue-based, Macrophage; conditions: read-out: LC50
Outline: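 Primary peritoneal macrophages from Albino Swiss mice were seeded at 2.5 × 10^4 cells per well in RPMI-1640 (pH 7.2, 10% FBS, 2 mM glutamine) and grown 24 h at 37 °C. They were then treated 24 h at 37 °C with compound from DMSO stock (final DMSO ≤0.4%).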

[11] = system: Trypanosoma cruzi; experiment: Antitrypanosomal activity against Trypanosoma cruzi Y strain bloodstream trypomastigotes assessed as lysis of parasite in presence of 5 % mouse blood incubated for 24 hrs by Neubauer chamber method; type: functional, organism-based
Outline: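 Y strain bloodstream trypomastigotes came from infected albino mice at peak parasitaemia, purified by differential centrifugation, in RPMI at 10^7 cells/mL with 10% mouse blood. They were mixed 1:1 with compound at twice the final concentration (5% blood final), 24 h at 4 °C, with DMSO ≤0.4% final. Neubauer chamber counting; IC50 is 50% lysis; at least three independent experiments.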

[12] = Selectivity index, ratio of IC50 for mouse L929 cells to IC50 for human K-562 cells after 72 hrs by MTT assay; type: toxicity; conditions: L929 cells versus K-562 cells, read-out: Ratio IC50; outline: as §1
[13] = system: K562; experiment: Cytotoxicity against human K562 cells assessed as reduction in cell viability after 72 hrs by MTT assay; type: functional, cell-based; conditions: K562, 72 h; outline: as §2
[14] = system: HCT-116; experiment: Cytotoxicity against human HCT-116 cells assessed as reduction in cell viability after 72 hrs by MTT assay; type: functional, cell-based; conditions: HCT-116, 72 h; outline: as §2
[15] = system: L929; experiment: Cytotoxicity against mouse L929 cells assessed as reduction in cell viability after 72 hrs by MTT assay; type: cell-based; conditions: L929, 72 h; outline: as §2
[16] = system: NCI-H460; experiment: Cytotoxicity against human NCI-H460 cells assessed as reduction in cell viability after 72 hrs by MTT assay; type: functional, cell-based; conditions: NCI-H460, 72 h
Outline: as §2, with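 “CO2.” for “CO2. Seeding per well was 0.1 × 10^6 for leukaemia, PC3, L929 and NCI-H460, and 0.7 × 10^5 for HCT-116.”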

[17] = Selectivity index, ratio of IC50 for mouse L929 cells to IC50 for human NCI-H460 cells after 72 hrs by MTT assay; type: toxicity; conditions: L929 cells versus NCI-H460 cells, read-out: Ratio IC50; outline: as §1
[18] = system: K562; experiment: Induction of reactive oxygen species generation in human K562 cells at 40 uM measured after 3 hr by H2DCFDA probe-based flow cytometry; type: functional, cell-based
Outline: (§3)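 K-562 cells were pre-loaded with 10 μM CM-H2DCFDA for 1 h in the dark at 37 °C/5% CO2, washed with PBS, then incubated with compound in fresh medium for 1 or 3 h. Cells were resuspended in PBS with 1 μg/mL propidium iodide and analysed by flow cytometry on ice. DCF fluorescence (ex 490/em 525 nm) was read in PI-negative cells, 10 000 events per sample. Menadione 20 μM and H2O2 150 μM were positive controls. Mean ± SEM of three independent experiments.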

[19] = system: Trypanosoma cruzi; experiment: Antitrypanosomal activity against Trypanosoma cruzi Y strain bloodstream trypomastigotes assessed as lysis of parasite in absence of mouse blood incubated for 24 hrs by Neubauer chamber method; type: functional, organism-based
Outline: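 T. cruzi Y strain bloodstream trypomastigotes came from infected albino mice at peak parasitaemia and were purified by differential centrifugation. They were exposed to compounds for 24 h at 37 °C without blood. Parasites were counted in a Neubauer chamber, and IC50 is the concentration lysing 50% of parasites. Values are mean ± SD of at least three independent experiments.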

[20] = system: K562; experiment: Induction of reactive oxygen species generation in human K562 cells at 40 uM measured after 1 hr by H2DCFDA probe-based flow cytometry; type: functional, cell-based; outline: as §3

Compound | selectivity ratio at 72 h [1] | selectivity ratio at 72 h [2] | IC50 [3] [µM] | selectivity ratio [4] | IC50 [5] [µM] | Ratio IC50 [6] | selectivity ratio [7] | selectivity ratio at 72 h [8] | IC50 [9] [µM] | CC50 at 24 h [10] [µM] | IC50 [11] [µM] | selectivity ratio at 72 h [12] | IC50 [13] [µM] | IC50 [14] [µM] | IC50 [15] [µM] | IC50 [16] [µM] | selectivity ratio at 72 h [17] | Activity [18] | IC50 [19] [µM] | Activity [20]
O=C1C=C(Sc2ccccc2)c2ccccc2C1=O | 2.2 | 0.7 | 15.6 | 1.52 | 6.08 | 1.8 | 28.4 | 4.6 | > 20 | 36.9 | 24.3 | 1.8 | 15.7 | 12.8 | > 20 | > 20 | 0.7 | Active | 1.3 | Active
C#CCOC1=C/C(=N\c2ccc(Cl)cc2)c2ccccc2C1=O | 1.6 | 2.1 | 16.4 |  | 11 | 1.9 |  | 2.8 | 14.6 |  |  | 2.4 | 12.8 | 18.9 | > 20 | 16.2 | 1.9 | Active |  | 
Cc1ccc(S(=O)(=O)n2cc(COC3=C/C(=N\c4ccc(Br)cc4)c4ccccc4C3=O)nn2)cc1 | 1.9 | 5.2 | 3.32 |  | 4.22 | 5.3 |  | 4.2 | 3.41 | > 100 | > 500 | 3.3 | 5.4 | 9.25 | > 17.8 | 9.41 | 1.9 | Active |  | 
O=C(Cn1ccnc1[N+](=O)[O-])NCc1ccccc1 [BENZNIDAZOLE] |  |  |  | > 38.6 |  |  | > 413 |  |  | > 4000 |  |  |  |  |  |  |  |  | 9.7 | 
COc1ccc(SC2=CC(=O)C(=O)c3ccccc32)cc1 | 1 | 1 | > 20 | 0.37 | 9.38 | 1 | 10.6 | 3.6 | > 20 | 41.5 | 112 | 2.5 | 13.3 | > 20 | > 20 | > 20 | 1 |  | 3.9 | 
COc1ccc(/N=C2\C=C(OCc3cn(S(=O)(=O)c4ccc(C)cc4)nn3)C(=O)c3ccccc32)cc1 | 2.9 | 1 | 4.58 | > 11.3 | 6.96 | 5.4 |  | 3.3 | > 20 | 44.3 | > 500 | 1 | > 20 | 7.43 | > 20 | 8.39 | 2.6 |  |  | 
Cc1cccc(SC2=CC(=O)C(=O)c3ccccc32)c1 | 1.8 | 1 | 12.7 | 1.03 | 5.42 | 2.8 | 14.6 | 6.6 | > 20 | 67.3 | 65.6 | 2.2 | 16.2 | 19.6 | > 20 | > 20 | 1 |  | 4.6 | 
Cc1ccc(SC2=CC(=O)C(=O)c3ccccc32)cc1 | 1.3 | 0.8 | 12.8 | 0.92 | 4.14 | 2.1 | 23.9 | 6.6 | > 20 | 81.4 | 88.7 | 1.8 | 14.9 | > 20 | > 20 | > 20 | 0.8 |  | 3.4 | 

Source: ChEMBL document CHEMBL4673180, “Synthesis of quinone imine and sulphur-containing compounds with antitumor and trypanocidal activities: redox and biological implications” (RSC Med Chem, 2020)
